Legend:
BTK = assay: mRNA expression; format: cell-based, human; conditions: RAJI cells, ibrutinib, 24 h
Outline: (§1)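 RAJI cells treated 24 h with test nanomaterial (347, 174, 84 µM) or reference BTK inhibitor (30, 15 µM). Total RNA extracted with TRIzol and 1 µg reverse-transcribed. qPCR run as 95°C 60 s, then 40 cycles of 95°C 15 s, primer-specific annealing 30 s, 72°C 30 s, with melt-curve check. Expression by 2−ΔΔCT vs HPRT1. ≥4 experiments, mean ± SD, ANOVA with Dunnett's test vs untreated.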

K562 cells = assay: Cytotoxicity; format: cell-based; conditions: Homo sapiens, K562, 72 h, read-out: Antiproliferative activity IC50, K562 cells
Outline: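 K562 cells were grown in RPMI-1640 with 10% heat-inactivated FBS and penicillin/streptomycin at 37°C, 5% CO2. Seeded at 8,000 cells/well, rested 24 h, then exposed 72 h to a concentration series. MTS reagent was added in phenol-red-free DMEM for 1 h at 37°C and absorbance read at 490 nm. Response was taken relative to control and IC50 fitted. Triplicates per experiment, 3–4 experiments.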

p62 = assay: mRNA expression; format: cell-based, human; conditions: RAJI cells, ibrutinib 15 µM, 24 h
Outline: as §1

ARID3A = assay: mRNA expression; format: cell-based, human; conditions: RAJI cells, 30 µM ibrutinib, 24 h
Outline: as §1

NFAT = assay: mRNA expression; format: cell-based, human; conditions: RAJI cells, 24 h
Outline: as §1

c-Myc = assay: Immunoblotting in RAJI cells after anti-IgM stimulation; format: cell-based, human; conditions: 20 µM ibrutinib, 24 h
Outline: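 RAJI cells seeded at 500,000 per dish. Next day they were stimulated with anti-human IgM (12 µg/mL, 10 min), then the medium was replaced with test nanomaterial (347, 174 µM) or reference inhibitor (20 µM) for 24 h. Lysed on ice in RIPA with protease/phosphatase inhibitors and EDTA, then BCA-normalised SDS-PAGE onto nitrocellulose. Primary antibodies 1:1000 overnight at 4°C, loading controls 1:2000, HRP secondary, chemiluminescence, densitometry. 4–5 experiments.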

[1] = system: calcium levels in RAJI cells; assay: Calcium assay; format: cell-based, human; conditions: 24 h, HDGF 347 and 174 µM, ibrutinib 30 and 15 µM
Outline: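 RAJI cells seeded at 40,000/well and held 24 h at 37°C. Medium was replaced with test nanomaterial (347, 174 µM) or reference BTK inhibitor (30, 15 µM) for 24 h. Cells were washed in cold PBS, loaded with Fluo-4 AM (5 µM, 30 min, 37°C), washed, and resuspended in serum-free, phenol-red-free DMEM. Fluorescence read at ex 485/em 520 nm. ≥3 experiments, mean ± SD, ANOVA with Dunnett's test vs untreated.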

TLR8 = assay: mRNA expression; format: cell-based, human; conditions: RAJI cells, 24 h
Outline: as §1

C=CC(=O)N1CCC[C@@H](n2nc(-c3ccc(Oc4ccccc4)cc3)c3c(N)ncnc32)C1 [ibrutinib]
BTK gene expression (BTK): increased
IC50 (K562 cells): 850 nM
Expression of p62 (p62): almost three-fold increase
Expression of ARID3A (ARID3A): almost two-fold downregulation
Expression of NFAT (NFAT): significant decrease
c-Myc protein expression (c-Myc): slight downregulation
Cellular calcium levels [1]: drop dramatically
Expression of TLR8 (TLR8): significant decrease
